High-throughput results as filed in PubChem BioAssay.
Compounds with a hit are over-represented: about 1.8% of the library has one in this group of screens.
Dynein transport = dynein cargo transport inhibition | 3617.4 mouse cells, GR-EGFP nuclear translocation imaging; test concentration mostly 20 µM; stimulated with dexamethasone, 1 µM; hits give low values | z-score, hits read low | 0.47% of 220,000 active;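 active = plate z-score of nuclear minus cytoplasmic receptor signal below a set negative limit, without overly bright fluorescence or cell loss, cut at about -3.5 in these data, passing the limit was not always enough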;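 note: z-score of nuclear minus cytoplasmic ring GR-EGFP intensity difference per well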
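medium = tetracycline-free induction medium containing charcoal-stripped FBS | probe or stimulus = dexamethasone, 1.0 µM final | timing = 48 h induction, then 1 h compound, then 30 min agonist, 37 °C | detection = automated 10x imaging of fixed Hoechst-stained cells | read-out basis = nuclear versus cytoplasmic GR-EGFP signal, averaged per well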
TNF death inh = TNF-alpha cell death inhibition in Jurkat FADD-/- cells; activation (protection from cell death), % at 10 µM; 0.068% of 220,000 active; Jurkat FADD-/- TNF necroptosis rescue, ATP luminescence, 24 h; 0 = TNF only, 100 = no-TNF cells;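 active = activation, meaning protection from cell death, of at least 50% relative to plate controls; inactive = activation below 50%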;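 note: necroptosis triggered by 40 ng/mL TNF-alpha added together with compound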
L929 necroptosis = L929 zVAD cell death inhibition | 0.38% of 220,000 active | viability rescue, % at 10 µM | AID 1377 | L929 zVAD necroptosis rescue, ATP luminescence, 24 h; with zVAD 60 µM;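 active = activation, scaled between plate controls, above about 75%, limit read from the data; inactive = activation under that limit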;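 note: 0% = zVAD with DMSO and 100% = DMSO alone without zVAD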
MDM2 E3 inh = Mdm2 E3 ligase (human) inhibition | Q00987 | cell-based MDM2 ubiquitination luciferase reporter, 2 h; 0 = plate control, 100 = twice control, blank-subtracted | signal enhancement, % at 5 µM | 0.11% of 210,000 active | AID 1230;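 active = signal enhancement of 30% or more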;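 note: luminescence tracks abundance of the self-degrading MDM2-luciferase fusion protein; higher signal means inhibition of MDM2 E3 ligase activity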
Target sequence (Q00987 whole entry, looked up, the tested form may be a part): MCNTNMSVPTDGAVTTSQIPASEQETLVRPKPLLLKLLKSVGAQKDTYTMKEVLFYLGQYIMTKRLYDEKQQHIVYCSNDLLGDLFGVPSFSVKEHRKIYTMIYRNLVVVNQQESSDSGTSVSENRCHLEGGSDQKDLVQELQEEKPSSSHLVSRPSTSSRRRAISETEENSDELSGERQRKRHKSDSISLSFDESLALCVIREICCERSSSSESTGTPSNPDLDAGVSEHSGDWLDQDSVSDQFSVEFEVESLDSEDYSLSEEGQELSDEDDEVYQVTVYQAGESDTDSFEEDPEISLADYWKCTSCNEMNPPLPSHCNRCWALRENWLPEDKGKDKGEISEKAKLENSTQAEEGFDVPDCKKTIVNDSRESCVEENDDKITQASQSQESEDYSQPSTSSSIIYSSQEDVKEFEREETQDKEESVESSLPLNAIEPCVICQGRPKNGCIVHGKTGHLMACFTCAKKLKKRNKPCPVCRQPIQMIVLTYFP
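system = mammalian cells stably expressing self-ubiquitinating, self-degrading MDM2 E3–luciferase fusion | quantity = 2000 cells per well seeded | incubation = 4 h cell settling then 2 h compound exposure, 37 °C | signal = SteadyLite luminescence, 15 min reagent step | benchmarks = plate control and blank wells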
Autophagy HCS = autophagy modulation, high-content screen; MEF GFP-LC3 puncta imaging; test concentration mostly 10 µM; 0.98% of 190,000 active; calls only at 10 µM (by protocol);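 active = percentage of spot-positive cells more than 3 SD above its plate mean, without a fluorescence outlier flag or 80% toxicity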;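 note: spot-positive cell cutoff set from DMSO-treated cells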
An asterisk follows results filed as active; i = inactive; . = not tested or not shown; + = active, no number.

SMILES	Dynein transport	TNF death inh	L929 necroptosis	MDM2 E3 inh	Autophagy HCS
CCc1nc(CN2CCCC(C(=O)c3ccc4c5c(cccc35)CC4)C2)c(C)[nH]1 (stereo unspecified)	0.56	4	1	5	+
CCc1ccc2c(c1)C1(NN=C(c3cccc4ccccc34)S1)C(=O)N2 (stereo unspecified)	-0.24	-10	1	13	+
O=C(O)c1ccc2c(=O)n3c(nc2c1)/C(=C/c1ccccc1C(F)(F)F)CCCC3	0.1	-1	1	-18	+
Cc1cc(C)cc(N=Cc2ccc([N+](=O)[O-])s2)c1	-2.5	-8	1	-4	i
O=C(Nc1nnc(-c2cccs2)o1)c1cc(-c2ccccc2)nc2ccccc12	-0.37	-2	.	.	i
Clc1ccc(C2=NNC(=NCc3ccccc3)SC2)cc1	0.38	56*	73	-1	i
CCN1/C(=C/c2ccc3cccc(C)c3[n+]2CC)Sc2ccccc21	-2.2	-23	5	-37	+
O=C(O)CCCN1C(=O)NC2NC(=O)NC21 (stereo unspecified)	-0.9	-2	0	-15	+
CC(C)=CCC/C(C)=C/CCC(C)NCCN1CCNCC1 (stereo unspecified)	0.41	-8	11	-8	+
CC1=C(C(=O)Nc2ccccc2)C(c2cccs2)NC(=O)N1 (stereo unspecified)	-0.66	-1	0	-12	i
CN(C)S(=O)(=O)c1ccc(Cl)c(NC(=O)COC(=O)c2cc(-c3ccccc3)nc3ccccc23)c1	-0.59	-2	0	-8	i
CCCN1CN(c2ccccc2)C(=S)N(c2ccccc2)C1	-0.32	0	1	-17	.
O=c1c(Cl)c2oc3ccccc3nc-2c2ccccc12	-0.86	-2	-2	0	+
O=C(Nc1nccs1)c1cc2sccc2n1Cc1ccc(Cl)cc1	1.8	2	-1	-9	+
CC(C)(C=O)C1=CC(=O)c2ccccc2C1=O	-3.6*	-15	1	-5	i
O=C(Nc1ccccc1)Nc1ncc([N+](=O)[O-])s1	1.4	0	2	-49	+
CSc1nnc2n(CCc3ccccc3)c(=O)c3c4c(sc3n12)CCCC4	-0.95	-1	0	.	i
CC1=CC(=C2C=CC(=O)C=C2)C=C(C)N1C	-0.042	0	0	-5	.
CCCCCCNC(=O)C(C#N)c1nc2ccccc2nc1N1CCOCC1 (stereo unspecified)	0.96	-2	0	1	i
CCNC(=O)Nc1ccc(OC)cc1OC	0.51	0	2	2	i
O=C1C=CC(=O)N1CCCCCCN1C(=O)C=CC1=O	-4*	-16	52	-4	i
CCn1nnnc1NCc1c(OC)ccc2ccccc12	-0.46	0	0	-14	i
CCCCOC(=O)C(C)Sc1n[nH]c(=O)[nH]c1=O (stereo unspecified)	0.72	1	0	-15	i
COc1ccc(/C=N/Nc2ccc([N+](=O)[O-])cc2S(=O)(=O)N2CCN(C)CC2)cc1	-0.75	1	0	-22	+
CC(=O)NC(Cc1ccccc1C)C(=O)NC1CCN(C(=O)c2ccc(C)cc2)CC1 (stereo unspecified)	1.3	0	2	10	+
SMILES	Dynein transport	TNF death inh	L929 necroptosis	MDM2 E3 inh	Autophagy HCS
Cc1ccc(S(=O)(=O)NCCN2CCOCC2)c(C)c1C	-0.59	0	0	-13	i
Nc1cccc2nc3ccccc3cc12	-2.3	-9	25	-1	+
CC(C)Oc1cccc(C(=O)NC(=S)Nc2ccccc2)c1	0.059	1	0	-24	i
O=C(N/N=C/c1ccc(C(F)(F)F)cc1)c1ccc(O)cc1	1.1	-2	45	-8	i
O=c1nc(SCc2cccc(C(F)(F)F)c2)nc2ccccn12	0.13	-1	-1	-11	i
c1ccc2c(N3CCOCC3)nc(N3CCOCC3)nc2c1	2.1	-1	0	-5	i
O=C(c1cc(COc2ccc(F)cc2Cl)on1)N1CCCC(c2ccccc2)C1 (stereo unspecified)	-0.39	4	4	-9	+
O=C(NCC1CCCO1)c1cc2c(=O)[nH]c3ccccc3c2s1 (stereo unspecified)	-0.79	0	4	.	i
CCOc1cccc2cc(-c3cn4cc(C)ccc4n3)c(=O)oc12	-1.1	-7	0	-44	+
Cc1ccc(-n2nc(-c3ccc(OC(F)(F)F)cc3)cc2N)cc1C	2.3	2	0	-14	.
O=C(c1ccc(Br)o1)N1CCN(c2ccccc2F)CC1	-0.81	-4	0	1	+
COC(=O)c1ccc(C2C(C#N)=C(C)NC3=C2C(=O)CC(C)(C)C3)cc1 (stereo unspecified)	0.55	1	0	14	i
O=C(OC(C(=O)Nc1ccc([N+](=O)[O-])cc1Br)c1ccccc1)c1ccccc1 (stereo unspecified)	-0.52	76*	0	-5	i
O=C(CCCn1c(=O)oc2ccccc21)N1CCc2ccccc2C1	-0.94	1	1	-14	+
O=[N+]([O-])c1ccc(CN2CCN(Cc3c[nH]c4ccccc34)CC2)cc1	2.1	5	1	-11	i
O=C(CSc1nnc(-c2ccccc2O)o1)Oc1ccc(OCc2ccccc2)cc1	0.94	-15	0	0	+
COc1ccc(N2CCN(C(=O)CCNC(=O)Cn3ccc4ccccc4c3=O)CC2)cc1	0.15	0	-1	-6	i
CS(=O)(=O)NCCCCCCNS(C)(=O)=O	-0.27	1	0	-11	i
COc1ccc(C(=O)NCCSC2CCCCC2)cc1	-0.26	2	2	41*	i
CCOc1cc(NC(=O)c2ccccn2)c(OCC)cc1NC(=O)c1ccc(C)cc1	1.9	2	1	-10	i
CCS(=O)(=O)N1CCC(C(=O)NCc2ccc(OC)cc2)CC1	-0.74	1	1	-8	i
COc1ccc(OC)c(C2=Nn3c(nnc3-c3cc(OC)c(OC)c(OC)c3)SC2)c1	-0.34	-4	0	12	i
COC(=O)c1cc(=O)n(Cc2ccco2)c(=Nc2ccc(F)cc2)s1	-4.6*	-7	-2	1	i
CN1OC(c2ccccc2)=C(CO)C1c1ccccc1 (stereo unspecified)	-0.65	0	0	2	i
O=C(N(c1ccccc1)c1ccccc1)N(c1ccccc1)c1ccccc1	-0.62	2	2	-8	.
COCCCNCC#CCOc1ccc(OC)cc1	0.81	-1	-1	-21	+
COc1ccc(Cl)cc1NC(=S)NNC(=O)c1cccnc1	0.99	0	1	-6	+
Cc1cc2ncn(C(=O)N3CCC(C)CC3)c2cc1C	-0.46	3	0	38*	i
